Test results as given in ChEMBL document CHEMBL4387722.
pIC50: −log10 of the molar value.

What was measured:
HSP60/HSP10 = HSP60/HSP10 (Homo sapiens, UniProt P10809); assay: Inhibition of human HSP60 expressed in Escherichia coli Rosetta 2(DE3)/human HSP10 expressed in Escherichia coli Rosetta 2(DE3) pLysS cells assessed as reduction in HSP60/HSP10-mediated denatured pig heart mitochondrial MDH refolding by measuring MDH enzyme activity using sodium mesoxalate as substrate after 40 to 60 mins by spectrometric analysis
HSP60/HSP10, sequence (P10809 whole entry): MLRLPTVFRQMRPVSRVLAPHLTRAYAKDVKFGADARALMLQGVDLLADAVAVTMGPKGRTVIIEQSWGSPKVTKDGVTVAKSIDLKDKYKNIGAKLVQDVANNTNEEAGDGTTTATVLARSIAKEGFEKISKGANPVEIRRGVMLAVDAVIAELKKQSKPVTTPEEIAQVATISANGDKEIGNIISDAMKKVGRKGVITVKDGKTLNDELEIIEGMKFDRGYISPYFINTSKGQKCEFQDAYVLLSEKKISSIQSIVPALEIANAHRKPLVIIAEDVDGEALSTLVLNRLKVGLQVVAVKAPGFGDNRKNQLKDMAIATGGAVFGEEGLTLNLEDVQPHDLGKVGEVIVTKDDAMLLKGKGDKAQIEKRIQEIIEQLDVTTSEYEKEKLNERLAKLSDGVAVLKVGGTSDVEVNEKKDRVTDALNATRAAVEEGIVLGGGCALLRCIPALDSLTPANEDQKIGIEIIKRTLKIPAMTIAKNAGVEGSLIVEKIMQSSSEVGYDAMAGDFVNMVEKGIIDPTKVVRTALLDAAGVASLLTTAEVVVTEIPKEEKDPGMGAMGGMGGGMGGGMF
HSP60/HSP10, sequence (P61604 whole entry, further chain): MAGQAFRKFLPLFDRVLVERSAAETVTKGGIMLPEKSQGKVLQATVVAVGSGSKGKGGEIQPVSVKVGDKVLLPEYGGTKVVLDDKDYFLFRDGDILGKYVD

[1] = biological target: T1, Tyrosine-protein phosphatase non-receptor type 1 (Homo sapiens, UniProt P18031); assay: Inhibition of human PTPN1 expressed in Escherichia coli Rosetta 2 (DE3) using pNPP as substrate after 45 mins by spectrophotometric method
T1 sequence (P18031 whole entry): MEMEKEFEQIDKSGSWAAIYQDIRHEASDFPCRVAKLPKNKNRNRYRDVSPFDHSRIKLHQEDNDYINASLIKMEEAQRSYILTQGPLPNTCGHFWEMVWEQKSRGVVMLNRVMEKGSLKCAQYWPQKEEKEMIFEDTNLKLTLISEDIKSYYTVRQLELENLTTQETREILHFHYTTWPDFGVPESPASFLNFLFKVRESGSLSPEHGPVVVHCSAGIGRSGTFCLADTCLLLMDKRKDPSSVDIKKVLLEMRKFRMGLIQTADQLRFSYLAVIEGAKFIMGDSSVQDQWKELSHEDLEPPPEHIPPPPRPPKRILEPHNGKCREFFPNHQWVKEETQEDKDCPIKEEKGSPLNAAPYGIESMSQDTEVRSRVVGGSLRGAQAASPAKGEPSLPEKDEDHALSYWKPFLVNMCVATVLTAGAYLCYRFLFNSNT

[2] = biological target: T2, Tyrosine-protein phosphatase non-receptor type 5 (Homo sapiens, UniProt P54829); assay: Inhibition of human PTPN5 expressed in Escherichia coli Rosetta 2 (DE3) using pNPP as substrate after 45 mins by spectrophotometric method
T2 sequence (P54829 whole entry): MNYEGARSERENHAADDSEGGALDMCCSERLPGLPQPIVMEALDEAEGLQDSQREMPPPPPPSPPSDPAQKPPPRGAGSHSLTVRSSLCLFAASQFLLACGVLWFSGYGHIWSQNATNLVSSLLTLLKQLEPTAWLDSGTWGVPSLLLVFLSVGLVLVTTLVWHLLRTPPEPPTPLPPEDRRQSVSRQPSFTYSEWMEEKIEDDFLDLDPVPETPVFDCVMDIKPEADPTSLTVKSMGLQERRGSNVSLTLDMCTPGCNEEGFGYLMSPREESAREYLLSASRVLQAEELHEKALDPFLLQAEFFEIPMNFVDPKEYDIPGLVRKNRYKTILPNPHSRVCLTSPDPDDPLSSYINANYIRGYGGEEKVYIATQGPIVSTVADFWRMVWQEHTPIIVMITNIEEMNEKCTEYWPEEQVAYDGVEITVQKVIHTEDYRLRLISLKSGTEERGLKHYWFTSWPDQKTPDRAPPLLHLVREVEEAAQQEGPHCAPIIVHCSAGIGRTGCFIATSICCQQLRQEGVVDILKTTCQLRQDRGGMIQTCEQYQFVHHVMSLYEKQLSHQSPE

[3] = Cytotoxicity against human HEK293 cells assessed as reduction in cell viability after 48 hrs by Alamar blue assay; assay type: cell-based
How it was run: (§1)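 Alamar Blue viability read-out. Human liver (THLE-3) and kidney (HEK 293) cells incubated with compound for 48 h. Tested in dose-response to derive CC50.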

[4] = biological target: T3, Malate dehydrogenase, mitochondrial (Sus scrofa, UniProt P00346); assay: Inhibition of refolded pig heart mitochondrial MDH preincubated with Escherichia coli GroEL/GroES for 45 mins using sodium mesoxalate as substrate followed by compound addition and measured after 20 to 30 mins by spectrometric analysis
T3 sequence (P00346 whole entry): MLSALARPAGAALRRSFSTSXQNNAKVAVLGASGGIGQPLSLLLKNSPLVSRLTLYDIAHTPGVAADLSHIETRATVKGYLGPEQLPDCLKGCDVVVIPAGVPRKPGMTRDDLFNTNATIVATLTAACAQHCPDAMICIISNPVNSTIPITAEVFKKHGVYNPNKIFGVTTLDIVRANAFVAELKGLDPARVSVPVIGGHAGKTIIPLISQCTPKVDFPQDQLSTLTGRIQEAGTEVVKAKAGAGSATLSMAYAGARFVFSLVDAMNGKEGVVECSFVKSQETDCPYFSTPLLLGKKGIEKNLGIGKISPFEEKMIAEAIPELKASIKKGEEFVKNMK

[5] = biological target: T4, Phosphotyrosine protein phosphatase (Mycobacterium tuberculosis, UniProt A0A045ISB3); assay: Inhibition of Mycobacterium tuberculosis His-tagged PtpB expressed in Escherichia coli Rosetta 2 (DE3) using pNPP as substrate after 30 mins by spectrophotometric method
T4 sequence (A0A045ISB3 whole entry): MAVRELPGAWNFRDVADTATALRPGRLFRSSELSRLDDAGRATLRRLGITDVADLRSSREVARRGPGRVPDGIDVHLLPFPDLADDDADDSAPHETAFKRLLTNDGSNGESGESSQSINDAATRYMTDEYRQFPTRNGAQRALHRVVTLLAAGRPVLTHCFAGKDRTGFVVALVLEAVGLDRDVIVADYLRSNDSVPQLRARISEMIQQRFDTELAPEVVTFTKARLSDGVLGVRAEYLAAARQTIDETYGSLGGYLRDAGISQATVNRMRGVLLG

[6] = Cytotoxicity against human THLE3 cells assessed as reduction in cell viability after 48 hrs by Alamar blue assay; assay type: cell-based; how it was run: as §1
[7] = Inhibition of refolded rhodanese (unknown origin) preincubated with Escherichia coli GroEL/GroES for 60 mins by measuring rhodanese enzyme activity followed by compound addition by Fe(SCN)3 dye based spectrometric analysis; design: species or system Homo sapiens
[8] = biological target: T5, Tyrosine-protein phosphatase non-receptor type 2 (Homo sapiens, UniProt P17706); assay: Inhibition of human PTPN2 expressed in Escherichia coli Rosetta 2 (DE3) using pNPP as substrate after 45 mins by spectrophotometric method
T5 sequence (P17706 whole entry): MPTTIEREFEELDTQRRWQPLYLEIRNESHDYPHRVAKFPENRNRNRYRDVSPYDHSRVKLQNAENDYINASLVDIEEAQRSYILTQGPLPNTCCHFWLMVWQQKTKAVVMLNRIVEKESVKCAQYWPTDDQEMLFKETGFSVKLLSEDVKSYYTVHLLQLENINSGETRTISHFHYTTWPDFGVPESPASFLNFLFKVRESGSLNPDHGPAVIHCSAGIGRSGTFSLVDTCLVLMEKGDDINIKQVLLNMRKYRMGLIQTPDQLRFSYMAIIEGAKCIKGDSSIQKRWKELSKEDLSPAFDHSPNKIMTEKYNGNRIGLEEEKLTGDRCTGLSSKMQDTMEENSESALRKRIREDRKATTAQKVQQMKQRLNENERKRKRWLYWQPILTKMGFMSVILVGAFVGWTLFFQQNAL

[9] = tested on: Mycobacterium tuberculosis; assay: Antitubercular activity against Mycobacterium tuberculosis H37Rv after 5 days at 200 uM relative to control; assay type: functional; settings: 120 h
How it was run: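 M. tuberculosis grown in liquid culture with compound at a fixed 200 μM for 5 days. Growth inhibition expressed as percent of control.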

Structure (SMILES)	pIC50 (HSP60/HSP10)	pIC50 [1]	pIC50 [2]	CC50 at 48 h [3]	pIC50 [4]	pIC50 [5]	CC50 at 48 h [6]	pIC50 [7]	pIC50 [8]	inhibition at 200 µM [9]
O=S(=O)(Nc1ccc2oc(-c3ccccc3)nc2c1)c1ccc(O)cc1	4.06	4.04	4.08	> 100 µM	< 4.20	4.01	> 100 µM	< 4.00	< 4.00	9%
CS(=O)(=O)Nc1ccc2oc(-c3ccccc3)nc2c1	< 4.00	< 4.00	< 4.00	> 100 µM	< 4.20	< 4.00	> 100 µM	< 4.00	< 4.00	6%
COc1ccccc1S(=O)(=O)Nc1ccc(-c2nc3ccccc3o2)cc1	< 4.00	4.27	4.36	> 100 µM	< 4.20	4.23	> 100 µM	< 4.00	4.28	0%
O=S(=O)(Nc1ccc2oc(-c3ccccc3)nc2c1)c1cccc(Cl)c1	< 4.00	4.06	< 4.00	70 µM	< 4.20	< 4.00	45 µM	< 4.00	4.29	45%
O=S(=O)(Nc1ccc(-c2nc3cc(NS(=O)(=O)c4ccc(Cl)s4)ccc3o2)cc1)c1ccc2ccccc2c1		5.16	4.96			5.41			4.89	0%
O=S(=O)(Nc1ccc(-c2nc3cc(NS(=O)(=O)c4cccc5ccccc45)ccc3o2)cc1)c1cccc2ccccc12		5.49	5.31			5.68			4.60	0%
COc1ccc(S(=O)(=O)Nc2ccc(-c3nc4cc(NS(=O)(=O)c5ccc(Cl)s5)ccc4o3)cc2)cc1		4.96	4.80			4.96			4.80	25%
O=c1ccc2cc(S(=O)(=O)Nc3ccc(-c4nc5cc(NS(=O)(=O)c6ccc(Cl)s6)ccc5o4)cc3)ccc2o1		5.08	4.82			5.26			4.77	0%
O=c1ccc2cc(S(=O)(=O)Nc3ccc4oc(-c5ccc(NS(=O)(=O)c6ccc(Cl)s6)cc5)nc4c3)ccc2o1		4.89	4.96			5.39			5.03	18%
CCc1ccc(S(=O)(=O)Nc2ccc3oc(-c4ccc(NS(=O)(=O)c5ccc(Cl)s5)cc4)nc3c2)cc1		4.96	4.82			5.15			4.82	0%
O=S(=O)(Nc1ccc(-c2nc3cc(NS(=O)(=O)c4ccc5ccccc5c4)ccc3o2)cc1)c1ccc2ccccc2c1		5.37	5.21			5.36			4.62	0%
O=S(=O)(Nc1ccc(-c2nc3cc(NS(=O)(=O)c4ccc(C(F)(F)F)cc4)ccc3o2)cc1)c1ccc(C(F)(F)F)cc1		5.19	5.10			5.55			4.89	0%
COc1ccc(S(=O)(=O)Nc2ccc(-c3nc4cc(NS(=O)(=O)c5ccc(OC)cc5)ccc4o3)cc2)cc1		4.85	4.82			4.92			4.80	0%
Cc1ccc(S(=O)(=O)Nc2ccc(-c3nc4cc(NS(=O)(=O)c5ccc(C)cc5)ccc4o3)cc2)cc1		4.85	4.85			5.16			4.74	0%
COc1ccc(Cl)cc1S(=O)(=O)Nc1ccc2oc(-c3ccc(NS(=O)(=O)c4ccc(Cl)s4)cc3)nc2c1		5.00	4.96			5.19			5.04	39%
O=S(=O)(Nc1ccc(-c2nc3cc(NS(=O)(=O)c4ccc(Cl)s4)ccc3o2)cc1)c1ccc(Cl)c(C(F)(F)F)c1		5.12	4.92			5.70			4.89	0%
O=S(=O)(Nc1ccc2oc(-c3ccc(NS(=O)(=O)c4ccc(Cl)s4)cc3)nc2c1)c1ccc(F)c(C(F)(F)F)c1		4.96	4.85			5.24			4.70	0%
O=[N+]([O-])c1cccc(S(=O)(=O)Nc2ccc(-c3nc4cc(NS(=O)(=O)c5cccc([N+](=O)[O-])c5)ccc4o3)cc2)c1		4.85	4.62			5.04			4.54	0%
O=S(=O)(Nc1ccc(-c2nc3cc(NS(=O)(=O)c4ccc(Cl)s4)ccc3o2)cc1)c1cccc(C(F)(F)F)c1		4.92	4.80			5.52			4.80	36%
O=S(=O)(Nc1ccc2oc(-c3ccc(NS(=O)(=O)c4ccc(Cl)s4)cc3)nc2c1)c1ccc2ccccc2c1		5.10	5.11			5.27			5.13	0%
Cc1ccccc1S(=O)(=O)Nc1ccc(-c2nc3cc(NS(=O)(=O)c4ccccc4C)ccc3o2)cc1		4.92	4.85			5.31			4.74	0%
Cc1cccc(S(=O)(=O)Nc2ccc(-c3nc4cc(NS(=O)(=O)c5cccc(C)c5)ccc4o3)cc2)c1		4.89	4.80			5.24			4.77	0%
COc1cccc(S(=O)(=O)Nc2ccc(-c3nc4cc(NS(=O)(=O)c5cccc(OC)c5)ccc4o3)cc2)c1		4.74	4.66			5.03			4.80	0%
